In the EternaBench riboswitch data:

System: MS2 coat protein
Assay: apparent Kd, MS2 coat protein; higher = weaker binding; RNA-MaP array; FMN 200 µM where present
How it was run: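 SNAP-549-labelled MS2 coat protein, doubled from 0.7 or 1.5 nM to 3 µM, was titrated over designs transcribed by stalled E. coli RNA polymerase on Illumina sequencing-chip clusters. Titrations were run without and then with constant ligand in 100 mM Tris-HCl pH 7.5, 80 mM KCl, 4 mM MgCl2, BSA, DTT, yeast tRNA and Tween-20. The apparent Kd is the median of filtered per-cluster fits to green signal normalised to red-channel RNA signal and control-cluster median Fmax.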

[1] = designed as: OFF switch for flavin mononucleotide, no ligand
[2] = ligand present: flavin mononucleotide, designed as: OFF switch for flavin mononucleotide
[3] = designed as: ON switch for flavin mononucleotide, no ligand
[4] = ligand present: flavin mononucleotide, designed as: ON switch for flavin mononucleotide

| Sequence | apparent Kd [1] [nM] | apparent Kd [2] [nM] | apparent Kd [3] [nM] | apparent Kd [4] [nM] |
| --- | --- | --- | --- | --- |
| AGAAAUUAGUGAGGAUAUGCAUAAUAUUUAGCUGCAGAAGGCACGGACCACAAGACAUGAGGAUCACCCAUGUGGAAUAUAGAU | 20.1 | 23.4 | – | – |
| AGAAGUUUGUAGAAGGACGACUAAUUUGUAUUCGUAGGAUAUACUAUUUACAUGAGGAUCACCCAUGUUUUUAUGGAACAAUGU | 11.9 | 17.2 | – | – |
| AGAAUGGGCGAGAAGGGAGUACAUGAGGAUCACCCAUGUGGUUCAUGGUGCUCAGGAUAUCGAUAGACCAAGGAGAGCCUUUGG | 21.9 | 185 | – | – |
| AGAGAAUACUCAGGAUAUCUUAAUAGAAAGAGUAGAGAAGGGAGACAUGAGGAUCACCCAUGUGAAGUCUUGAGACUACAUGGU | 367 | 470 | – | – |
| AGAGACCUCACAGGAUAUGCUGGACUUUGUCCAGCAGAAGGGUGAAAACAUGAGGAUCACCCAUGUAUGGUCUCCAAAUUUAAA | – | – | 186 | 12.1 |
| AGAGACUUGGGAGGAUAUGCCUGAUGGACACGGGCAGAAGGCCCAAACAUGAGGAUCACCCAUGUAUCUACGCCUUGAACGGGC | – | – | 236 | 17.7 |
| AGAGCCGGCACUGAGGAUAUUCAUAUUAAAACAUGAGGAUCACCCAUGUAGGCCAGAAGGCCUUGGGAGAAGGCAGGUCGGCUCU | – | – | 407 | 29.5 |
| AGAGUGACAGGAUAUUGGAUUCCUAACAUGAGGAUCACCCAUGUAGUACGGUACUACUGUCAAGAAGGGUCACUCU | 75.8 | 68.8 | – | – |
| AGAGUUGACUCAGGAUAUACGGGAAUGUGCCGCGACAUGAGGAUCACCCAUGUAGAAGGGAGAGAGAAGAAGAGAUGUAGAAGA | 56.1 | 54 | – | – |
| AGAGUUUCGUUGUGACCCAUUCACAUGAGGAUCACCCAUGUAGAGGAUAUAAGUCACCACGGUACUUAGAAGGCUGCAGGUGUG | 6.83 | 12.5 | – | – |
| AGAUAACAUGUAGGAUAUCGAGGCCUGAGGCCUCGAGAAGGACAUGAGGAUCACCCAUGUUUGCCGAGCAUGGAAUCCCGCACU | 58.6 | 425 | – | – |
| AGAUCACAUGAGGAUCACCCAUGUGAGGAUAUGGACUGAAGAGCUUCGGCUCUUCAGUCCAGAAGGCACUAUGA | 27.3 | 35 | – | – |
| AGAUCGACUGUGAGGAUAUUGACCGGACGACCCAUCGAGAAGGCACAUGAGGAUCACCCAUGUGAGUCGGUUUA | 15.5 | 17 | – | – |
| AGAUCUCAAUAAGAUCCAAUACGAACAUGAGGAUCACCCAUGUAGGAUAUGCUAGAAGUAGAGUAGCAGAAGGACAAUUACCUU | 19.9 | 19.7 | – | – |
| AGAUGACAAAGUCAUCUCUGACAGACAUGAGGAUCACCCAUGUAGGAUAUGCUACUCAAAGAGUAGCAGAAGGACAUGUGUCUU | 32.3 | 183 | – | – |
| AGAUUCAUGGCCCGUUCGGGCUCACAUGAGGAUCACCCAUGUGAGGAUAUGAUGUACCUGAUUCAUCAGAAGGCGCAUGCGAAA | 7.69 | 20.8 | – | – |
| AGCAACAUGAGGAUCACCCAUGUUGGUUCGAAAACGGACUCACAGGAUAUGCAACGUGAUCGUUUGCAGAAGGGUGCGUCCUCA | – | – | 18.4 | 28.4 |
| AGCAAGAGAGGAUAUACAUAGGAAAAAAAAGUCUGAUCCCUACAUGAGGAUCACCCAUGUAGAAGGCUCUGGCA | 69.5 | 24.7 | – | – |
| AGCACGGGAUUGGAGGAUAUGUUGUUUGCAACAUGAGGAUCACCCAUGUCUGAGGCUGAAAAGCAGCAGAAGGCCGAUACAACCA | – | – | 347 | 71.5 |
| AGCAGACGAGGAUAUAGAUGGAAUGACAUGAGGAUCACCCAUGUGAUCGAUCUAUUGGGUUUAGAAGGUGUCUGCU | 15.2 | 15.4 | – | – |
| AGCAUGGUAGGAUAUACGGAACAUUAGGGUUUGUUAUGUGGACAUGAGGAUCACCCAUGUAGAAGGGCCGUGCA | 35.6 | 67.5 | – | – |
| AGCCACAGAGGAUAUACAUACAUCCAGUGGUAAAGAAUACUACAUGAGGAUCACCCAUGUAGAAGGCUGUGGCA | 25.3 | 145 | – | – |
| AGCGAGGUAGGAUAUACAUGAGGAUCACCCAUGUGCUUGCAUGGCGUGGAACAUCGUAGUAGAAGGGCCGCGCC | 20.4 | 40.2 | – | – |
| AGCGCCAUCGUGAGAUGGCGUAUUACAUGAGGAUCACCCAUGUAGGAUAUCGAUUGCUUUGCAGUCGAGAAGGACAUGUUCUUG | 51.5 | 91.7 | – | – |
| AGCGGCGCGGGCCACCGCAGAACCAGAAGGACAUGAGGAUCACCCAUGUAGCAGAACAGGGCGGUGUAGGAUAUGGCAGGCUCG | 29.4 | 52.3 | – | – |
| AGCUACGUUUCGUAGCAGCUAGGUGAGGAUAUUCAAUUUUUCACAUGAGGAUCACCCAUGUAUGUGAAGAAGGCGCCUAGAAAA | – | – | 12.3 | 4.98 |
| AGCUACGUUUCGUAGCAGUGUCAUCGAGAAGGCUCAAAUACAUGAGGAUCACCCAUGUUAACAUGGGAGGAUAUCGAUGAUACA | – | – | 63.6 | 7.86 |
| AGCUAGUACCGAGGAUAUACGUACAUGAGGAUCACCCAUGUAUACAUGAAUUAAUGAGACUACAUGUAGAAGGCGGUACUAGCA | – | – | 51.4 | 14.2 |

| Sequence | apparent Kd [1] [nM] | apparent Kd [2] [nM] | apparent Kd [3] [nM] | apparent Kd [4] [nM] |
| --- | --- | --- | --- | --- |
| AGCUAGUCAGGAUAUGCAUACAUGUCAAAAGACGUGAAGGGACAUGAGGAUCACCCAUGUAGAAGGGACUAGCA | 40.4 | 67.9 | – | – |
| AGCUAUUACGAAGGAUAUUGUGACAUGAGGAUCACCCAUGUUUUCAUGAUUAAUUGUGAUCACGUCGAGAAGGUUGUACUAACA | – | – | 52.4 | 54.5 |
| AGCUGACGAGGAUAUACAUGAGGAUCACCCAUGUUGGUUCAGCGACGAUAGUCGCAAUGUAGAAGGUGUCAGCU | 126 | 664 | – | – |
| AGCUGGUGACAGCAAGAAUUUUAACAUGAGGAUCACCCAUGUAGAAGGCUGUACGGUUACCGUACAGAGGAUAUACAUAGAAAG | 43.2 | 62.2 | – | – |
| AGCUGGUGACAGCAUCCAUCAUGACAUGAGGAUCACCCAUGUAGAAGGCUGUACGGUUACCGUACAGAGGAUAUACAAUGAUGG | 7.73 | 8.21 | – | – |
| AGCUGUGGCCGAGGAUAUACAUUCCUAAUCCAUUGCAAAUAGCGAUGGACAUGAGGAUCACCCAUGUAGAAGGCGGUCUCAGCA | 561 | 163 | – | – |
| AGCUGUGGCCGAGGAUAUCACGAACCAUGGAAAACCAUGGAACUCAUACAUGAGGAUCACCCAUGUGAGAAGGCGGUCUCAGCA | 34.1 | 29.6 | – | – |
| AGCUGUGGCCGAGGAUAUCUAAACCUUCAAACCGAAAUAUAAUCGGACAUGAGGAUCACCCAUGUAGAGAAGGCGGUCUCAGCA | 13.3 | 28.8 | – | – |
| AGCUGUGGCCGAGGAUAUCUAUCUCAUAAAACCGAAAUAUAAUCGGACAUGAGGAUCACCCAUGUAGAGAAGGCGGUCUCAGCA | 27.6 | 129 | – | – |
| AGCUGUGGCCGAGGAUAUCUGAAAACUCAAACCGAAAUAUAAUCGGACAUGAGGAUCACCCAUGUAGAGAAGGCGGUCUCAGCA | 53 | 117 | – | – |
| AGGAAGUUAGGAUAUGCUGCUCGUCACUUGCGUGAUGAGUAGCAGAAGGGACAUGAGGAUCACCCAUGUAAAGA | 36.8 | 21.9 | – | – |
| AGGAGGUCAGGAUAUGCAUGGCGGGACUUGCGUCGUGGCGUGCAGAAGGGACAUGAGGAUCACCCAUGUGGAGU | 113 | 139 | – | – |
| AGGAGGUUAGGAUAUGCUGCUCGUCACUUGCGUGAUGAGUAGCAGAAGGAACAUGAGGAUCACCCAUGUAAAAA | 30.2 | 31.9 | – | – |
| AGGAUGUUAGGAUAUCGAAGGUUGUGGCAGGCGGGAAUUUGCGAGAAGGAACAUGAGGAUCACCCAUGUGAAAU | 22.9 | 22.2 | – | – |
| AGGCUUGCCACAGGAUAUGCUGACAUGAGAGAAGCAGAAGGGUGGUCGACGUUUUGGCGACAUGAGGAUCACCCAUGUUAGCGU | – | – | 178 | 28.3 |
| AGGGAGUGAGGAUAUACGAAAUAAAAAGAAGGAAAAAAAGAGUAGAAGGCACAUGAGGAUCACCCAUGUGAGAA | 22 | 19.5 | – | – |
| AGGUGAGCCGUCAGGAUAUGCGUUCCGUAGGGUCAGCAGAAGGGACAUGAGGAUCACCCAUGUUUCGCACGUGG | 34.2 | 71.1 | – | – |
| AGUAAGAUGCAGAAGGUGUCAGCGAGAGCUGCACAUGAGGAUCACCCAUGUUGUCGGUGACGACACAAGGAUAUGCAUCUUACA | – | – | 31.4 | 12.8 |
| AGUAAGAUGCAGAAGGUGUCAGCUAGUGCUACGACAUGAGGAUCACCCAUGUACUAGGUAGAGUACAAGGAUAUGCAUCUUACA | – | – | 23 | 6.15 |
| AGUAAGAUGCAGAAGGUGUUAGCUAGAGCUACGACAUGAGGAUCACCCAUGUACUAGAAACAGUACAAGGAUAUGCAUCUUACA | – | – | 18.1 | 6.28 |
| AGUAAGAUGCAGAAGGUGUUAGCUAGAGCUACGACAUGAGGAUCACCCAUGUACUCAAAACCGUACAAGGAUAUGCAUCUUACA | – | – | 9.55 | 6.26 |
| AGUAAUUACGAAGGAUAUGCGCUCCUCGGGCUCGCAGAAGGUCGUACAUGAGGAUCACCCAUGUGUGAUCGCUCAUAGCCGCAA | 93.2 | 41.4 | – | – |
| AGUACUACAGGAUAUACAUGAGUGAUACUCAUAUCCCUUCUACAUGAGGAUCACCCAUGUAGAAGGGUAGUACA | 15.2 | 11.7 | – | – |
| AGUAGAUCAGGAUAUACAUAAAUGAUAAUUAUGUAAAUUCUACAUGAGGAUCACCCAUGUAGAAGGGAUCUACA | 14.4 | 14 | – | – |
| AGUAGAUCAGGAUAUACAUAAAUGAUAAUUAUGUACCUAAUACAUGAGGAUCACCCAUGUAGAAGGGAUCUACA | 14.9 | 17.9 | – | – |
| AGUCGGAGCAGAGGAUAUACAUGAGGAUCACCCAUGUAAAUGAAAGAUAAGCUGGAAACAGCAAUGUAGAAGGCUGCUCCGACA | 19.2 | 91.6 | – | – |
| AGUCGGAGCAGAGGAUAUACAUGAGGAUCACCCAUGUAAUAAAUCCAAGCCUGGAAACAGGCAAUGUAGAAGGCUGCUCCGACA | 16.8 | 78.8 | – | – |
